Active and inactive are the calls of the source. The rule behind the calls is not given here.
Tests used:
A10 [1] = assay: Upregulation of Rgc32 mRNA expression in rat A10 cells at 3 uM after 24 hrs by quantitative RT-PCR analysis; type: functional, cell-based
A10 [2] = assay: Upregulation of p21 mRNA expression in rat A10 cells at 3 to 30 uM after 24 hrs by quantitative RT-PCR analysis; type: functional, cell-based
A10 [3] = assay: Upregulation of Gadd45a mRNA expression in rat A10 cells at 30 uM after 24 hrs by quantitative RT-PCR analysis relative to control; type: functional
A10 [4] = assay: Upregulation of Gadd45a mRNA expression in rat A10 cells at 30 uM after 6 hrs by quantitative RT-PCR analysis; type: functional, cell-based
[5] = Growth inhibition against mouse BC3H1 cells after 72 hrs by MTT assay; type: functional; conditions: BC3H-1, 72 h
Method in brief: (§1)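 Cells are seeded at 1 × 10^4/well in 24-well plates and cultured 24 h. Alkaloid is then added at increasing concentrations for 72 h. Medium is renewed and MTT added at 1 mg/mL for 4 h. Formazan is dissolved in SDS and A570 read. Growth % = (treated − time 0)/(control − time 0). GI50 is taken from the curves. Data are mean ± SE of 3 wells. Primary VSMCs come from aortas of 10-week male Sprague-Dawley rats, used at passages 5–15.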

[6] = Growth inhibition against human RKN cells after 48 hrs by MTT assay; type: functional
Method in brief: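 RKN human ovarian leiomyosarcoma cells are seeded at 2 × 10^4/well in 24-well plates and cultured 24 h. Alkaloid is then added at increasing concentrations for 48 h. Medium is renewed and MTT added at 200 μg/mL for 4 h. Formazan is dissolved in SDS and A570 read. Growth % is calculated relative to time-0 and untreated absorbances. GI50 is taken from the curves. Data are mean ± SE of 3 wells.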

[7] = Antiproliferative activity against rat VSMC assessed as cell growth inhibition; type: functional; method in brief: as §1
G-402 = assay: Growth inhibition against human G402 cells after 48 hrs by MTT assay; type: functional; conditions: G-402, 48 h
Method in brief: (§2)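 Cells were seeded in 24-well plates (SKN 1 × 10^4, G-402 2 × 10^4 cells/well) and cultured for 24 h. Alkaloid was then added, for 72 h with SKN or 48 h with G-402, and the medium was renewed. MTT was added (SKN 400 μg/mL, G-402 200 μg/mL) for 4 h, formazan was solubilized in SDS, and A570 was read. Growth % was corrected for time-0 absorbance relative to control, with 3 wells per point, and GI50 was derived from the concentration–growth data.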

A10 [8] = assay: Upregulation of Rgc32 mRNA expression in rat A10 cells at 3 to 30 uM […] by quantitative RT-PCR analysis; type: functional, cell-based
Method in brief: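 A10 cells were plated at 6.0 × 10^4 cells/well in 6-well plates. They were treated across a concentration series for 24 h, or for 1, 3, 6, 12 or 24 h in a time course. Rgc32 mRNA was then measured by quantitative RT-PCR. Results are mean ± SD of 3 wells, compared against untreated control.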

A10 [9] = assay: Growth inhibition against rat A10 cells after 72 hrs by MTT assay; type: functional; conditions: A10, 72 h
A10 [10] = assay: Upregulation of in Gadd45a mRNA expression in rat A10 cells at 3 uM after 24 hrs by quantitative RT-PCR analysis; type: functional, cell-based
[11] = Growth inhibition against rat VSMC after 72 hrs by MTT assay; type: functional; method in brief: as §1
A10 [12] = assay: Upregulation of Rgc32 mRNA expression in rat A10 cells at 30 uM after 24 hrs by quantitative RT-PCR analysis relative to control; type: functional
[13] = Growth inhibition against human SKN cells after 72 hrs by MTT assay; type: functional; method in brief: as §2
A10 [14] = assay: Upregulation of p53 mRNA expression in rat A10 cells at 3 to 30 uM after 24 hrs by quantitative RT-PCR analysis; type: functional, cell-based
A10 [15] = assay: Upregulation of Gadd45a mRNA expression in rat A10 cells at 30 uM after 3 hrs by quantitative RT-PCR analysis; type: functional, cell-based
A10 [16] = assay: Down regulation of Prim2 mRNA expression in rat A10 cells at 30 uM after 24 hrs by quantitative RT-PCR analysis; type: functional, cell-based
Method in brief: (§3)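 A10 rat aortic smooth muscle cells were seeded at 6 × 10^4 cells/well in 6-well plates and exposed to 30 μM alkaloid for 24 h at 37 °C in 5% CO2. The cells were then harvested and target mRNA levels were quantified by quantitative RT-PCR.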

A10 [17] = assay: Downregulation of Scd2 mRNA expression in rat A10 cells at 30 uM after 24 hrs by quantitative RT-PCR analysis; type: functional, cell-based; method in brief: as §3
A10 [18] = assay: Cell cycle arrest in Rgc32 overexpressing rat A10 cells assessed as accumulation at G2/M phase; type: functional, cell-based
A10 [19] = assay: Cell cycle arrest in Gadd45a overexpressing rat A10 cells assessed as accumulation at G2/M phase; type: functional, cell-based
[20] = Upregulation of Rgc32 mRNA expression in rat 3Y1 cells at 3 to 30 uM after 24 hrs by quantitative RT-PCR analysis; type: functional, cell-based
A10 [21] = assay: Downregulation of Impk mRNA expression in rat A10 cells at 30 uM after 24 hrs by quantitative RT-PCR analysis; type: functional, cell-based; method in brief: as §3
A10 [22] = assay: Upregulation of Rgc32 mRNA expression in rat A10 cells at 3 to 30 uM after 24 hrs by quantitative RT-PCR analysis; type: functional, cell-based
[23] = Upregulation of Gadd45a mRNA expression in rat 3Y1 cells at 30 uM after 24 hrs by quantitative RT-PCR analysis; type: functional, cell-based
A10 [24] = assay: Upregulation of Jak2 mRNA expression in rat A10 cells at 30 uM after 24 hrs by quantitative RT-PCR analysis; type: functional, cell-based; method in brief: as §3
A10 [25] = assay: Upregulation of Ogfrl1 mRNA expression in rat A10 cells at 30 uM after 24 hrs by quantitative RT-PCR analysis; type: functional, cell-based; method in brief: as §3
A10 [26] = assay: Upregulation of Calm1 mRNA expression in rat A10 cells at 30 uM after 24 hrs by quantitative RT-PCR analysis; type: functional, cell-based; method in brief: as §3

SMILES	GI50 [6] [µM]	GI50 [7] [µM]	GI50 (G-402) [µM]	Activity (A10 [8])	GI50 (A10 [9]) [µM]	GI50 [11] [µM]	GI50 [13] [µM]	Activity (A10 [16])	Activity (A10 [17])	Activity (A10 [21])	other results
[Cl-].c1c2c(cc3c1OCO3)-c1cc3ccc4c(c3c[n+]1CC2)OCO4 [COPTISINE CHLORIDE]	33	3.3	19.1	inactive	4.49	3.35	11.8	Active	Active	Active	Activity (A10 [1]): inactive; Activity (A10 [2]): Active; fold change (FC) (A10 [3]): 8; Activity (A10 [4]): inactive; GI50 [5]: 105 µM; Activity (A10 [10]): inactive; fold change (FC) (A10 [12]): 3.5; Activity (A10 [14]): inactive; Activity (A10 [15]): Active; Activity (A10 [18]): Active; Activity (A10 [19]): Active; Activity [20]: inactive; Activity (A10 [22]): Active; fold change (FC) [23]: 1.5
COc1cc2c(cc1OC)-c1cc3ccc(OC)c(OC)c3c[n+]1CC2 [PALMATINE CHLORIDE]			83.1	inactive			57.4	Active	Active	Active	Activity (A10 [24]): Active; Activity (A10 [25]): Active; Activity (A10 [26]): Active
COc1ccc2cc3[n+](cc2c1OC)CCc1cc2c(cc1-3)OCO2 [BERBERINE CHLORIDE]	49.6	95.1	11.9	inactive	102	95.1	15.9	Active	Active	Active	

— ChEMBL document CHEMBL1772972, “Differential gene expression in rat vascular smooth muscle cells following treatment with coptisine exerts a selective antiproliferative effect” (2011)
